Series [1] can be described thus: Solubility of BA and BA–PC in water or octanol. In kind it is physicochemical. As to conditions: octanol, 37 °C, organic solvent or mixture, thermodynamic from solid.
Series [2] can be described thus: Dispersible uniformity and stability in water. The class given is physicochemical. As to conditions: dispersed in water, 37 °C. The method in brief:
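Free test compound dispersed in water by simple agitation, alongside its phospholipid complex and complex-loaded self-microemulsifying formulation (drug:phospholipid molar ratios 1:1, 1:1.5, 1:2). Samples held at 37 °C in a water bath. Drug in the upper solution quantified by UV spectrophotometry at 316 nm at 0, 4, 8, 12 and 24 h. Bottles inspected visually for bottom precipitate.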

Series [3] can be described thus: Caco-2 cell permeation study. In kind it is in vitro ADME. As to conditions: human, Caco-2, pH 6.8.
The subject of the next series is Caco-2 cells. In words: Caco-2 cell permeation study. The class given is in vitro ADME. Conditions: apical to basolateral, 187.5 μg/mL of BA, pH 6.8, 37 °C; mean±SD, n=3. In general terms: Caco-2 cells form a polarised layer with tight junctions and transporters.
The subject of series [4] is intestine segments (duodenum and jejunum, ileum, colon). The experiment in a line: In situ single-pass intestinal perfusion. In kind it is in vivo, Sprague-Dawley rats. As to conditions: rat SPIP, 750 μg/mL BA in KR buffer pH 6.0, mean±SD, n=6.
Series [5] in a line: Oral bioavailability of BA–PC–SMEDDS and BA suspensions. As to conditions: both, Sprague-Dawley, rat, in vivo, 75 mg.

The structures appear in SMILES notation. ≈ marks a conversion by molar mass, not a printed value. Where “and” joins values, the source holds several entries; their conditions need not be identical. Identical values can stand only once.

For orientation: solubility means the dissolved amount per volume that the medium holds. As a reminder, the Papp A→B is how fast a substance crosses the layer from the apical side. A lower Papp A→B goes with slow passage. By Papp B→A is commonly meant how fast a substance crosses the layer from the basolateral side. One may read the efflux ratio as the permeability from basolateral to apical divided by that in the opposite direction, in the common usage. The term AUC denotes concentration integrated over time. Read a high AUC as high exposure. One may read the Cmax as the peak of the concentration-time curve. One may read the Tmax as the time from dosing to the highest level.

As for `O=C(O)[C@H]1O[C@@H](Oc2cc3oc(-c4ccccc4)cc(=O)c3c(O)c2O)[C@H](O)[C@@H](O)[C@@H]1O` [BA, 5,6-dihydroxy-4-oxygen-2-phenyl-4H-1-benzopyran-7-β-D-glucopyranoseacid], the solubility at 48 h in series [1] is 136 ± 12 µg/mL (≈ 305 µM). In series [2], the “Precipitate at the bottom of the bottles (visual)” value is listed as “precipitates”. Besides, the “Concentration of BA in the upper solution, initially” value in series [2] (initially) is “nearly zero”. Further, in series [3], the Papp A→B at 180 min, 187.5 μg/mL was found to be 0.119 ± 0.092 ×10⁻⁶ cm/s; the basolateral-to-apical permeability (Papp B→A) at 180 min, 187.5 μg/mL was 0.365 ± 0.096 ×10⁻⁶ cm/s; the efflux ratio at 180 min, 187.5 μg/mL was determined as 3.07. The “Papp through Caco-2 monolayer” value in the series with Caco-2 cells was 0.037 ×10^−6, cm/s and 0.037±0.012 ×10^−6, cm/s. Besides, the “Peff, Colon” value in series [4] (colon) is 0.506±0.088 ×10^−4, cm/s. In addition, the “Peff, Duodenum+jejunum” value in series [4] (duodenum+jejunum) is listed as 0.139±0.035 ^⁎ ×10^−4, cm/s. For the same compound, the “Peff, Ileum” value in series [4] (ileum) is 0.252±0.081 ^⁎ ×10^−4, cm/s. Moreover, in series [5], the exposure (AUC) amounted to 7610 ± 1580 ng·h/mL, the concentration peaked (Cmax) at 1840 ± 470 ng/mL and the Tmax was found to be 1.5 h.

Values taken from article PMC4629064 (Acta Pharmaceutica Sinica. B, 2014).
